Data: ChEMBL document CHEMBL1122044, “Antiinflammatory agents. 2. Syntheses and antiinflammatory activity of substituted 2-aminophenylacetic acid derivatives” (J Med Chem, 1982)

How the values were obtained:
[1] = tested on: Rattus norvegicus; assay: Percent change of the antiinflammatory activity in the 5-h Evans Blue-Carrageenan induced pleural effusion assay at the dose of 20 mg/kg (p.o.); assay type: functional; conditions: route oral
How it was run: (§1)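 Six fasted male rats per group received compound orally by gavage (10 mL/kg) in vehicle containing 0.5% Tween 80. Pleural effusion was induced by intrapleural injection of 5 mL 0.075% Evans blue–0.5% carrageenan type 7 and measured after 5 h. Results are given as percent change in pleural fluid volume versus a concurrent control group, with indomethacin 4.0 mg/kg as standard.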

[2] = molecular target: T1, Cyclooxygenase (Bos taurus, UniProt O62664+O62698); assay: Evaluated for the inhibition of Prostaglandin synthetase obtained from bovine seminal vesicles at the dose of 20 mg/kg (p.o.); set-up: dose 20 mg/kg, route oral
T1 sequence (O62664 whole entry): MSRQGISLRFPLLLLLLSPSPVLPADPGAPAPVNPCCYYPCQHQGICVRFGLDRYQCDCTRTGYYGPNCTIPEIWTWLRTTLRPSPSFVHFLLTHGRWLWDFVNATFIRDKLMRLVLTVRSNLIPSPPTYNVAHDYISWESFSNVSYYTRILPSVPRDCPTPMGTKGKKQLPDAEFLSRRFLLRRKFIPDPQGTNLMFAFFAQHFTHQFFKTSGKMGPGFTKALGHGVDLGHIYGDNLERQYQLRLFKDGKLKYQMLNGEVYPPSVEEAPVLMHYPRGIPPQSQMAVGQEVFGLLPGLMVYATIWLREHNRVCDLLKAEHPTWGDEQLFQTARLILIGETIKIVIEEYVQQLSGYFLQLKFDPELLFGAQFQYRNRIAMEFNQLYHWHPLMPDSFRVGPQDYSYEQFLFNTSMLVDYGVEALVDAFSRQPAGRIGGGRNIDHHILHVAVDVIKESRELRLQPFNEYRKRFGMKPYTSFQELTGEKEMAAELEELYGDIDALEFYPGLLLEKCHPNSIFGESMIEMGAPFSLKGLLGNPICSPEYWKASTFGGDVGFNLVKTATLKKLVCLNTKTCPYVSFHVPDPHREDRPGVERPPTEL
T1 sequence (O62698 whole entry): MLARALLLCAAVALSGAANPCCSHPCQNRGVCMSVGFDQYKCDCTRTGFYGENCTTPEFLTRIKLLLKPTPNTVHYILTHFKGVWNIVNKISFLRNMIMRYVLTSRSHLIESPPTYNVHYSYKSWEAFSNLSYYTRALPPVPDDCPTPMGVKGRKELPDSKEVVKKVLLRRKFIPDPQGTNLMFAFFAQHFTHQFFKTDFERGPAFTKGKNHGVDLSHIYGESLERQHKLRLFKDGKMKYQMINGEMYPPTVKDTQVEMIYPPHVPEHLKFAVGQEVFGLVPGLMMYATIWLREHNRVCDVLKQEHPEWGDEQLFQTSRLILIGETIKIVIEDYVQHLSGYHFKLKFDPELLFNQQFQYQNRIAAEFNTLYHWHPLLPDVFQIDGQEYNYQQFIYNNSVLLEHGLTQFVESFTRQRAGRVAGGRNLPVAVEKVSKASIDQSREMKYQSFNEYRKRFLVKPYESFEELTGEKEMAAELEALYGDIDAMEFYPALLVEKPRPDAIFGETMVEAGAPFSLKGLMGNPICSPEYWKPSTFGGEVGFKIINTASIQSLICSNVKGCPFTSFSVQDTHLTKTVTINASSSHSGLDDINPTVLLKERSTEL
How it was run: (§2)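 Cyclooxygenase-containing enzyme was a lyophilized 600g supernatant of bovine seminal vesicle homogenate in 0.05 M phosphate, pH 7.8. The assay used 0.1 M phosphate pH 7.8 with epinephrine and enzyme, and drug stocks of 3×10^-1 to 3×10^-6 M. After 3 min at 30 °C, arachidonic acid was added. Activity was taken as substrate minus basal O2-uptake rate, run in triplicate, and IC50 came from regression on log concentration.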

[3] = tested on: Rattus norvegicus; assay: Evaluated for the antiinflammatory activity in the 5-h Evans Blue-Carrageenan induced pleural effusion assay at the dose of 4.0 mg/kg (p.o.); assay type: functional; conditions: route oral; how it was run: as §1
[4] = tested on: Rattus norvegicus; assay: Evaluated for the antiinflammatory activity in the 5-h Evans Blue-Carrageenan induced pleural effusion assay at the dose of 20 mg/kg (p.o.); assay type: functional; conditions: route oral; how it was run: as §1
[5] = tested on: Rattus norvegicus; assay: Percent change of the antiinflammatory activity in the 5-h Evans Blue-Carrageenan induced pleural effusion assay at the dose of 4.0 mg/kg (p.o.); assay type: functional; conditions: route oral; how it was run: as §1
[6] = tested on: Rattus norvegicus; assay: Percent change of the antiinflammatory activity in the 5-h Evans Blue-Carrageenan induced pleural effusion assay at the dose of 100 mg/kg (p.o.); assay type: functional; conditions: route oral; how it was run: as §1
[7] = tested on: Rattus norvegicus; assay: Evaluated for the antiinflammatory activity in the 5-h Evans Blue-Carrageenan induced pleural effusion assay at the dose of 100 mg/kg (p.o.); assay type: functional; conditions: route oral; how it was run: as §1
[8] = molecular target: T1, Cyclooxygenase; assay: Evaluated for the inhibition of Prostaglandin synthetase obtained from bovine seminal vesicles at the dose of 100 mg/kg (p.o.); set-up: dose 100 mg/kg, route oral; how it was run: as §2
[9] = molecular target: T1, Cyclooxygenase; assay: Evaluated for the inhibition of Prostaglandin synthetase obtained from bovine seminal vesicles at the dose of 4 mg/kg p.o.; set-up: dose 4 mg/kg, route oral; how it was run: as §2
[10] = tested on: Rattus norvegicus; assay: Persent change of the antiinflammatory activity in the 5-h Evans Blue-Carrageenan induced pleural effusion assay at the dose of 4.0 mg/kg (p.o.); assay type: functional; conditions: route oral; how it was run: as §1
[11] = tested on: Rattus norvegicus; assay: Percent activity in the 5-h Evans Blue-Carrageenan induced pleural effusion assay at the dose of 100 mg/kg (p.o.); assay type: functional; conditions: route oral; how it was run: as §1
[12] = tested on: Rattus norvegicus; assay: Percent activity in the 5-h Evans Blue-Carrageenan induced pleural effusion assay at the dose of 20 mg/kg (p.o.); assay type: functional; conditions: route oral; how it was run: as §1
[13] = tested on: Rattus norvegicus; assay: Persent change of the antiinflammatory activity in the 5-h Evans Blue-Carrageenan induced pleural effusion assay at the dose of 20 mg/kg (p.o.); assay type: functional; conditions: route oral; how it was run: as §1
[14] = tested on: Rattus norvegicus; assay: Percent change of the antiinflammatory activity in the 5-h Evans Blue-Carrageenan induced pleural effusion assay at the dose of 0.8 mg/kg (p.o.); assay type: functional; conditions: route oral; how it was run: as §1
[15] = tested on: Rattus norvegicus; assay: Evaluated for the antiinflammatory activity in the 5-h Evans Blue-Carrageenan induced pleural effusion assay at the dose of 0.16 mg/kg (p.o.); assay type: functional; conditions: route oral; how it was run: as §1
[16] = molecular target: T1, Cyclooxygenase; assay: Evaluated for the inhibition of prostaglandin synthetase obtained from bovine seminal vesicles at the dose of 4.0 mg/kg (p.o.); set-up: dose 4 mg/kg, route oral
[17] = tested on: Rattus norvegicus; assay: Evaluated for the antiinflammatory activity in the 5-h Evans Blue-Carrageenan induced pleural effusion assay at the dose of 0.8 mg/kg (p.o.); assay type: functional; conditions: route oral; how it was run: as §1
[18] = tested on: Rattus norvegicus; assay: Percent activity in the 5-h Evans Blue-Carrageenan induced pleural effusion assay at the dose of 0.16 mg/kg (p.o.); assay type: functional; conditions: route oral; how it was run: as §1
[19] = tested on: Rattus norvegicus; assay: Percent activity in the 5-h Evans Blue-Carrageenan induced pleural effusion assay at the dose of 4.0 mg/kg (p.o.); assay type: functional; conditions: route oral; how it was run: as §1
[20] = tested on: Rattus norvegicus; assay: Persent change of the antiinflammatory activity in the 5-h Evans Blue-Carrageenan induced pleural effusion assay at the dose of 0.16 mg/kg (p.o.); assay type: functional; conditions: route oral; how it was run: as §1
[21] = tested on: Rattus norvegicus; assay: Persent change of the antiinflammatory activity in the 5-h Evans Blue-Carrageenan induced pleural effusion assay at the dose of 0.8 mg/kg (p.o.); assay type: functional; conditions: route oral; how it was run: as §1

Compound | IC50 [2] [µM] | Change [1] [%] | Pleural fluid [3] [mL] | Pleural fluid [4] [mL] | Change [5] [%] | Change [10] [%] | also measured
CC(C(=O)[O-])c1ccc(-c2ccccc2)cc1.[Na+] (centres undefined) | 12 | -52 | 3.4 | 2.9 | -42 | – | –
O=C([O-])Cc1cccc(C(=O)c2ccccc2)c1Cl.[Na+] | – | – | – | – | – | – | Change [6]: -8%; Pleural fluid [7]: 5.7 mL; IC50 [8]: > 100 µM
CC(C(=O)[O-])c1cccc(C(=O)c2ccccc2)c1N.[Na+] (centres undefined) | – | – | 6 | – | -4 | – | Change [6]: -38%; Pleural fluid [7]: 3.4 mL; IC50 [8]: 1 µM
O=C([O-])Cc1cccc(C(=O)c2ccccc2)c1.[Na+] | – | – | 5.9 | – | – | -7 | IC50 [9]: 40 µM
CN(C)c1c(CC(=O)[O-])cccc1C(=O)c1ccccc1.[Na+] | – | – | 5.9 | 5.2 | -5 | – | Change [11]: -36%; Change [12]: -16%; Pleural fluid [7]: 3.9 mL; IC50 [8]: > 1000 µM
Nc1cc(-c2ccccc2)ccc1CC(=O)[O-].[Na+] | 170 | -34 | 5.4 | 3.9 | -9 | – | –
O=C([O-])Cc1ccc(-c2ccccc2)cc1.[Na+] | 420 | -35 | 4.7 | 3.9 | -21 | – | –
Nc1c(CC(=O)[O-])cccc1Oc1ccccc1.[Na+] | 420 | -7 | 5.7 | 5.1 | 4 | – | –
O=C([O-])Cc1cccc(Oc2ccccc2)c1.[Na+] | > 1000 | – | 5.1 | 4.9 | – | -7 | Change [13]: -11%
Nc1c(CC(=O)[O-])cccc1C(=O)c1ccccc1.[Na+] [AMFENAC SODIUM] | – | – | 4.5 | – | -25 | – | Change [14]: -17%; Pleural fluid [15]: 5.1 mL; IC50 [16]: 0.2 µM; Pleural fluid [17]: 5 mL; Change [18]: -15%
CC(C(=O)[O-])c1cccc(Oc2ccccc2)c1.[Na+] (centres undefined) [FENOPROFEN SODIUM] | 98 | -29 | 5.2 | 3.9 | – | – | Change [19]: -6%
COc1ccc2c(c1)c(CC(=O)O)c(C)n2C(=O)c1ccc(Cl)cc1 [INDOMETHACIN] | – | – | 4 | – | – | -28 | –
CC(C(=O)[O-])c1cccc(C(=O)c2ccccc2)c1.[Na+] (centres undefined) [KETOPROFEN SODIUM] | – | – | 3.6 | – | – | -41 | IC50 [9]: 3.4 µM; Pleural fluid [15]: 5.8 mL; Pleural fluid [17]: 4.6 mL; Change [20]: -4%; Change [21]: -24%
